Experimental data gathered from unrelated publications.
Protocols differ between the studies behind these lines.
pH: 7.4

Compound | technique | matrix | time | logD
C=CC(=O)N1CC2(CCN(c3nc4c(c(-c5c(C)ccc6[nH]ncc56)c3C#N)COC(C)(C)C4)C2)C1 |  |  |  | 2.8
C[C@H]1CN(c2cccc(-c3ccc4ncnc(Nc5ncco5)c4c3)c2)CCO1 | shake flask | aqueous buffer |  | > 4.3
C=CC(=O)N1CC2(CCN(c3nc4c(c(-c5cc(O)cc6ccccc56)c3C)COC(C)(C)C4)C2)C1 |  |  |  | 4.3
C[C@H]1[C@@H](C(=O)NCc2nc(-c3ccc(C#N)cc3)cs2)CCCN1C(=O)[C@H]1CCC(=O)O1 | shake flask | aqueous buffer |  | 1.4
N=C(CC(O)c1cc2c(F)cc(F)cc2c2cc(C(F)(F)F)ccc12)Nc1ccc(Br)cc1 (centres unmarked) |  |  |  | 5.37
Cn1cc2c(C(=O)O)ccc(NS(=O)(=O)c3ccc(Cl)c(Cl)c3)c2n1 | shake flask | aqueous buffer |  | 0.5
N#Cc1ccc(-c2csc(CNC(=O)[C@H]3CCCN(C(=O)COCCF)C3)n2)cc1 | shake flask | aqueous buffer |  | 1.6
CN1CCN(c2ccc(-c3ccc4nncc(Nc5ccc(OC(F)(F)F)cc5)c4c3)cc2)CC1 | shake flask | aqueous buffer |  | 5.1
CC(C)(N)COCC(=O)N1CCC[C@H](C(=O)NCc2nc(-c3ccc(C(F)(F)F)cc3)cs2)C1 | shake flask | aqueous buffer |  | 1.4
CNS(=O)(=O)c1ccc(Nc2ncc(C(F)(F)F)c([C@H]3CC[C@@](C)(O)CC3)n2)c(C)c1 | shake flask | aqueous buffer | 1 h | 4
Cn1cc(Nc2ncnc3ccc(-c4cccc(N5CCOCC5)c4)cc23)cn1 | shake flask | aqueous buffer |  | 3.7
N#Cc1ccc(-c2csc(CNC(=O)[C@H]3CCCN(C(=O)CCN)C3)n2)cc1 | shake flask | aqueous buffer |  | -0.69
Cc1ccc(Nc2ncnc3ccc(-c4cccc(N5CCOCC5)c4)cc23)cc1 | shake flask | aqueous buffer |  | > 4.1
Cn1cc2c(C(=O)O)ccc(NS(=O)(=O)c3ccc(OCC4CCC4)c(Cl)c3)c2n1 | shake flask | aqueous buffer |  | 2
Clc1ccc(Nc2ncnc3ccc(-c4cccc(N5CCOCC5)c4)cc23)cc1 | shake flask | aqueous buffer |  | > 4.6
C=CC(=O)N1CC2(CCN(c3nc4c(c(-c5c(C)ccc6[nH]ncc56)c3C#N)C[C@H]3C[C@@H]4C3(C)C)C2)C1 |  |  |  | 4.4
O=C(O)c1ccc(NS(=O)(=O)c2ccc(Cl)c(Cl)c2)cc1F | shake flask | aqueous buffer |  | -0.2
CNS(=O)(=O)c1ccc(Nc2ncc3cc(Cl)c(=O)n(C4CCCC4)c3n2)c(C)c1 | shake flask | aqueous buffer | 1 h | 3.8
CN1CCN(c2cccc(-c3ccc4ncnc(Nc5ccc(Cl)c(C(F)(F)F)c5)c4c3)c2)CC1 | shake flask | aqueous buffer |  | > 4.3
Cc1ccc(Nc2cnnc3ccc(-c4ccc(N5CCN(C)CC5)cc4)cc23)cn1 | shake flask | aqueous buffer |  | 3.5
C=C1C[C@@]23CC[C@H]4[C@@](C)(CCC[C@@]4(C)C(=O)O[C@@H]4O[C@H](CO)[C@@H](O)[C@H](O)[C@H]4O)[C@@H]2CC[C@]1(O[C@@H]1O[C@H](CO)[C@@H](O)[C@H](O)[C@H]1O[C@@H]1O[C@H](CO)[C@@H](O)[C@H](O)[C@H]1O)C3 | shake flask | aqueous buffer |  | -1.51
CNS(=O)(=O)c1ccc(Nc2ncc(C(F)(F)F)c(N3CCC[C@](C)(O)C3)n2)c(C)c1 | shake flask | aqueous buffer | 1 h | 3.4
c1cc(-c2ccc3ncnc(Nc4ncco4)c3c2)nc(N2C[C@H]3C[C@@H]2CO3)n1 | shake flask | aqueous buffer |  | 3.1
O=C(O)c1ccc(NS(=O)(=O)c2ccc(Cl)c(Cl)c2)c2ncccc12 | shake flask | aqueous buffer |  | 0.9
C=CC(=O)N1CC2(CCN(c3nc4c(c(-c5cc(O)cc6ccccc56)c3F)COC(C)(C)C4)C2)C1 |  |  |  | 4.5
COCC(=O)N1CCC[C@H](C(=O)NCc2nc(-c3ccc(C#N)cc3)cs2)C1 | shake flask | aqueous buffer |  | 1.5
CN(c1ncco1)c1ncnc2ccc(-c3cccc(N4CCOCC4)c3)cc12 | shake flask | aqueous buffer |  | 2.1
CCOCC(=O)N1CCC[C@H](C(=O)NCc2nc(-c3ccc(C)nc3)cs2)C1 | shake flask | aqueous buffer |  | 1.4
CN1CCN(c2cccc(-c3ccc4ncnc(Nc5ccc([N+](=O)[O-])c(C(F)(F)F)c5)c4c3)c2)CC1 | shake flask | aqueous buffer |  | > 3.9
